# Bioassay records deposited in PubChem by The Scripps Research Institute Molecular Screening Center.
# In the library only some 2.7% were active in any assay of this set; here they are far more common.
# TCR-CD3 inh: inhibitors of human TCR-CD3 interaction. TAMRA-labeled TCR probe fluorescence, biochemical. inhibition, % at 9.4 µM. hit rate 0.37% among 360,000. AID 651800; in the data active = inhibition above about 19%;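 also: recombinant mutant TCR 2C K166C tagged with TAMRA read by polarization; 0% = receptor in buffer alone and 100% = receptor with positive control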
# HTRA1 inh: HTRA1 (human) protease inhibition; hit rate 0.5% among 340,000; AID 504803; Q92743; inhibition, % at 5.96 µM; recombinant HTRA1, FP-rhodamine activity-based probe, fluorescence polarization; in the data active = inhibition above about 36%;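 also: 0% = enzyme with DMSO and 100% = wells lacking enzyme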
# Target sequence (Q92743 whole entry, looked up): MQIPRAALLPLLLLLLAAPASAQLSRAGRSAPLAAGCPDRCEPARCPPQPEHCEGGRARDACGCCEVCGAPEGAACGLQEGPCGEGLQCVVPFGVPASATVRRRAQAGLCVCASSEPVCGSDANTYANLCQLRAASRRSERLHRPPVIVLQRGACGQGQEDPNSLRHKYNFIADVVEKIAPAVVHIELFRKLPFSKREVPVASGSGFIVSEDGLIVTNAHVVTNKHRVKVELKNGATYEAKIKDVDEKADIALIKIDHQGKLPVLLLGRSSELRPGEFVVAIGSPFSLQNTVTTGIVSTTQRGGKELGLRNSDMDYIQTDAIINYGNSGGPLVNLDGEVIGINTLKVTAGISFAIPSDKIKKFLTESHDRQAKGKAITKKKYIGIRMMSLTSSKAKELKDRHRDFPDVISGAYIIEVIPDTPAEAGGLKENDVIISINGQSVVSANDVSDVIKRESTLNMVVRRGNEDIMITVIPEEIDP
# ABHD4 inh: ABHD4 (mouse) inhibition, primary FP screen | purified mABHD4, FP-Rh probe fluorescence polarization | AID 720543 | hit rate 0.54% among 370,000 | inhibition, % at 8.92 µM | Q8VD66;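 active = inhibition exceeding the mean over every tested compound plus 3 SD, cut at about 30% in these data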;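 also: 0% = plate median of compound wells and 100% = S159A mutant with DMSO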
#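 assay system = mABHD4 protein | compound dosing = single nominal dose of 8.92 µM, 0.89% DMSO final | read-out basis = percent inhibition of probe binding, normalized to plate controls | schedule = Enzyme–compound pre-incubation 45 min, then probe 60 min, both 25 °C | detection = fluorescence polarization, excitation 525 nm, emission 598 nm, BODIPY TMR filters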
# SIAE inh: human SIAE inhibition, primary screen; Q9HAT2; SIAE FP-Rh probe binding, fluorescence polarization; inhibition, % at 9.66 µM; hit rate 0.69% among 370,000; AID 1053197;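 active = inhibition above a cutoff: mean of compounds within the control limits plus 3 SD of those, cut at about 17% in these data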;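 also: 0% = plate median of compound wells and 100% = probe without SIAE protein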
# PRMT1 inh: inhibitors of human PRMT1; recombinant PRMT1, activity-based probe fluorescence polarization; inhibition, % at 2.79 µM; hit rate 1.3% among 370,000; AID 652257;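 active = inhibition above about 21% made by adding two undisclosed values, limit read from the data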
# PRMT1 inh conf: confirmation of human PRMT1 inhibitors; shares compounds with PRMT1 inh; recombinant His-PRMT1, activity-based probe fluorescence polarization; inhibition, % at 2.79 µM; hit rate 42% among 3,300; AID 687036;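 active = mean inhibition across replicates above the hit cutoff derived for the earlier primary screen, cut at about 22% in these data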
# * marks the source's active call; other numbers are inactive results; · = not tested or not shown.
SMILES,TCR-CD3 inh,HTRA1 inh,ABHD4 inh,SIAE inh,PRMT1 inh,PRMT1 inh conf
CC(=O)N1CCN(c2nc(-c3ccco3)c3c(c2C#N)CC(C)(C)SC3)CC1,-3,13,18,3,46*,5
Cc1ccnc2nc(C(=O)OCC(=O)N(CC(C)C)C3CCS(=O)(=O)C3)nn12 (centres undefined),5,7,0,-4,-1,·
Cc1cc(-c2n[nH]c(=S)n2N=Cc2c3ccccc3cc3ccccc23)n[nH]1,·,·,8,0,42*,17
CC(C)c1ccc([C@@H]2O[C@H](CCc3ccccc3)CC3=C2C(=O)OC(C)(C)O3)cc1,-3,·,-4,2,1,·
CCN1C(=O)CC(Sc2ccccc2C(=O)O)C1=O (centres undefined),-5,-4,2,5,-1,·
Cc1ccc(OCC(=O)Sc2ccc(C)cc2)cc1,1,-1,3,4,20,·
O=C(Nc1ccc(F)cc1)C(CCc1ccccc1)N1CCN(c2ccncc2)CC1 (centres undefined),5,·,-7,-4,-3,·
Brc1cc2c(cc1/C=N/Nc1nc3ccccc3s1)OCO2,-2,-7,2,9,-1,·
COc1ccc(NC(=O)CC2Sc3ncnn3C2=O)cc1 (centres undefined),3,5,1,7,86*,25*
Nc1nc(-c2cc(O)ccc2[N+](=O)[O-])cc(-c2ccccc2)c1[N+](=O)[O-],5,13,11,16,27*,18
Cc1ccc(NC(=O)/C=C\C(=O)O)c([N+](=O)[O-])c1,-5,7,-5,-3,65*,-1
CCNC(=O)C1(C)CCN1CCC(=O)c1ccc(C)cc1 (centres undefined),1,·,6,-2,4,·
COCCCn1c(=NC(=O)c2ccccc2)c(C#N)cc2c(=O)n3cccc(C)c3nc21,0,8,5,-6,31*,-5
CSc1ccc(/C=N/NC(=O)CNc2cccc3ccccc23)cc1,2,11,8,12,1,·
Nc1[nH]c(C(=O)c2ccccc2)c(-c2ccccn2)c1C(=O)c1c[nH]c2ccc(Br)cc12,·,·,-6,-13,27*,2
O=C(Nc1ccc(Br)cc1)OCCN1CCCC12CCC(c1ccccc1)CC2 (centres undefined),·,·,7,-4,-3,·
COCc1cc(C)nc(SCC(=O)Nc2ccc3c(c2)OCCO3)c1C#N,-4,2,-5,-1,-5,·
O=C(c1nnsc1S(=O)(=O)c1ccc(Cl)cc1)N1CCOCC1,7,-6,-10,-5,7,·
Cc1nn(-c2ccccc2)c2sc(C(=O)NCCc3ccc(Cl)cc3)cc12,·,·,-17,-9,3,·
O=C1CCCN1CCC1CCN(C2CC(=O)N(Cc3ccc(N4CCCC4=O)cc3)C2=O)CC1 (centres undefined),-6,0,-11,-4,93*,7
Cc1ccc(O)c(C(=O)c2cc(C#N)c(=O)n(-c3nccs3)c2)c1,-6,-16,-1,-13,39*,31*
CC(=O)Nc1ccc(NC(=O)COC(=O)c2ccccc2SCC(=O)N2CCCC2)cc1,6,2,2,6,29*,24*
CN(C)S(=O)(=O)c1cccc(NC(=O)c2ccc(-n3cncn3)c([N+](=O)[O-])c2)c1,-3,-3,-2,3,0,·
Cc1ccc(NC(=O)CSc2ccc(-c3cccnc3)nn2)c(C)c1,1,0,4,-12,51*,-2
CN(C)c1ccc(C2NCCS2)cc1 (centres undefined),-3,5,7,6,35*,34*
SMILES,TCR-CD3 inh,HTRA1 inh,ABHD4 inh,SIAE inh,PRMT1 inh,PRMT1 inh conf
CCCCn1c(-c2csc3ccccc23)n[nH]c1=S,2,-6,-1,1,1,·
CCN(CC)S(=O)(=O)c1cccc(-c2n[nH]c(=S)n2/N=C/c2ccc(Br)cc2)c1,7,-29,-3,-5,46*,33*
Cn1c(=O)c2[nH]c(-c3ccccc3)c(O)c2n(C)c1=O,1,7,11,7,76*,24*
Cc1ccc(C(=O)OCC(=O)NC(=O)NCc2ccccc2)cc1C,-4,-2,-6,0,1,·
CC[C@]12c3[nH]c4cc(-c5ccco5)ccc4c3CCN1C(=O)[C@@H](CC(=O)NC/C=C(\C)CCC=C(C)C)C[C@@H]2C(=O)N1CCN(C(=O)c2ccco2)CC1,·,-23,·,·,·,·
CCOC(=O)N1C(=O)C[C@](Sc2ccc(OC)cc2)(C(=O)N2CCN(C(C)=O)CC2)[C@H]1c1ccc(OC)cc1,·,·,4,5,54*,46*
O=C(N/N=C\c1cn(-c2ccccc2)nc1-c1ccccc1)c1ccc(Br)o1,1,11,-22,-75,0,·
S=c1[nH]c(-c2ccccc2)cn1/N=C/c1ccc(Br)cc1,-1,-6,-4,-5,1,·
C[C@@H]1NS(=O)(=O)c2ccc(F)cc2O[C@@H]1c1ccccc1,1,·,0,-1,-1,·
CCOC(=O)/C(=N/Nc1ccccc1)c1csc(Nc2ccccc2)n1,-8,27,10,9,0,·
O=C(Nc1cccc(F)c1)/C(=C/c1ccco1)NC(=O)c1ccco1,-1,-7,4,5,30*,6
O=C(NNc1nc2cc3c(cc2s1)OCCO3)c1ccc(F)cc1,-1,15,13,0,33*,-1
CC(=O)c1ccc(C(=O)Nc2nnc(-c3ccc(Cl)cc3)o2)cc1,-11,-2,-4,-2,-4,·
O=C(COC(=O)c1cccc(NS(=O)(=O)/C=C/c2ccccc2)c1)Nc1ccccc1OC(F)F,1,-64,-59,-57,-1,·
COC(=O)c1c(-c2ccco2)csc1NC(=O)C1CC=CCC1C(=O)O (centres undefined),0,-3,0,-7,27*,4
COc1c(O)cc2oc(-c3ccc(O)cc3)cc(=O)c2c1O,4,-2,11,3,1,·
CN(Cc1nccn1C)C(=O)c1cc(COc2cccc(C(F)(F)F)c2)on1,1,7,4,0,-3,·
Cc1noc(/C=C/c2ccco2)c1S(=O)(=O)N1CCC(C(=O)NCc2ccco2)CC1,1,-2,1,5,32*,0
O=C(CSc1nc(NS(=O)(=O)c2ccccc2)cc(=O)[nH]1)Nc1ccccc1Cl,3,-12,0,-11,29*,16
COc1cc(Nc2cc(C)n(-c3ccc(Cl)c(OC)c3)c(=O)c2)ccc1Cl,-6,·,1,-4,7,·
Cc1sc2ccccc2[n+]1CC(=O)O,-4,-2,-1,3,48*,54*
CCc1ccc2[nH]c(=O)c(CN(CCN(C)C)C(=S)NCc3ccco3)cc2c1,3,14,9,3,33*,2
Cc1ccc(CNCC(=O)Nc2ccc(N3CCOCC3)cc2)cc1,2,-1,0,-6,-6,·
